# Ba/F3 V617F tox = lowers viability of Ba/F3 cells expressing EpoR and JAK2V617F; ATP luminescence; inhibition, % at 5.6 µM; actives 1.1% (n = 220,000);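 active = inhibition above the campaign mean plus 3 SD over all tested compounds, cut at about 24% in these data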;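 note: cytokine-independent growth of Ba/F3 cells driven by EpoR plus mutant JAK2; 0% = DMSO-treated cells and 100% = JAK inhibitor I control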
# IEC-6 cytotox = IEC-6 cytotoxicity, counter-screen for KLF5 inhibitors; luminescence viability; inhibition, % at 5 µM; actives 0.78% (n = 290,000); AID 1825;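 note: 0% = plate median of test compound wells and 100% = cytotoxic reference compound wells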
# MT stabilizer = stabilizes microtubules in HeLa cells; actives 0.83% (n = 200,000); % tubulin-high responders, % at 10 µM; HeLa tubulin immunostaining HCS, 24 h; share of cells brighter than vehicle mean+2SD; AID 2205;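 active = plate Z-score above 3 for both tubulin-high and condensed-nucleus cell shares, with cell loss under 80%, at 10 µM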;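 note: anti alpha tubulin signal scored within the nucleus-defined area of each cell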
# APP transl inh = APP translation inhibition. inhibition, % at 2 µM. actives 0.82% (n = 190,000). SH-SY5Y APP 5'UTR-luciferase reporter, luminescence. AID 1285;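 active = inhibition above a set limit, derived from the sample mean plus 3 SD, cut at about 45% in these data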
# b-catenin transl = beta-catenin nuclear translocation modulation. actives 0.3% (n = 190,000). HeLa beta-catenin nuclear translocation, immunofluorescence imaging. nuclear translocation activity, % at 5 µM;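 active = nuclear translocation activity above 50% at 5 µM, with a well cell count of 50 or more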;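 note: per-cell ratio of nuclear to cytoplasmic median beta-catenin stain intensity; plate controls were DMSO negative control for no effect and GSK-3 inhibitor IX positive control for full effect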
#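 Test system: HeLa cells, endogenous beta-catenin; Compound: single 5 µM dose plus 0.02–20 µM confirmation series; Times: compound exposure 24 h at 37°C; Signal: fluorescence imaging of beta-catenin antibody stain plus DAPI; Read-out: % activation, nuclear-to-cytoplasmic median beta-catenin signal ratio per cell.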
# BaF3 tox = reduces parental Ba/F3 cell viability, JAK2V617F counter-screen; CellTiter-Glo ATP luminescence; inhibition, % at 5.6 µM; actives 1.1% (n = 220,000); AID 1486;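 active = inhibition above a per-campaign cutoff, the mean inhibition of all tested compounds plus 3 SD, cut at about 27% in these data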;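 note: 0% = DMSO wells and 100% = JAK Inhibitor I control wells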
# IEC-6 cytotox cf = confirmation of cytotoxic compounds in rat IEC-6 intestinal epithelial cells. shares compounds with IEC-6 cytotox. IEC-6 rat intestinal epithelial viability, luminescence. inhibition, % at 5 µM. actives 63% (n = 1,900). AID 1907;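 note: 0% = vehicle and 100% = reference cytotoxic drug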
# Starred values were filed as active, the others as inactive; nt = no result shown. A selection: hits, their analogues and other compounds. The true share with any hit is near 2.2%. Cut-off read from the data, not from the text of the source, unless noted: active = inhibition above about 22%; inactive = the rest.
SMILES,Ba/F3 V617F tox,IEC-6 cytotox,MT stabilizer,APP transl inh,b-catenin transl,BaF3 tox,IEC-6 cytotox cf
CCOc1ccc(NC(=O)CN(C)C(=O)c2ccc(=O)[nH]c2)cc1OCC,nt,3.0,nt,nt,nt,nt,nt
CCC(=O)N1CCN(c2ccc(Cl)cc2NC(=O)c2ccc([N+](=O)[O-])o2)CC1,nt,34.3*,nt,nt,nt,nt,8.2
Cc1cc(C)c(S(=O)(=O)Nc2ncn[nH]2)cc1C,nt,-9.2,nt,nt,nt,nt,nt
COc1ccc2c(c1)C(=O)C(=O)N2CC1COc2ccccc2O1 (centres undefined),nt,82.8*,nt,nt,nt,nt,8.8
COc1cccc(/C=N/Nc2snc(SC)c2C#N)c1,0.6,44.1*,6.3,-30.1,-0.8,2.9,36.5*
CCCc1nc2n[nH]c(N)c2c2c1CCC2,0.8,6.6,6.3,6.3,-6.5,-0.3,nt
O=C(C/C=N\O)Nc1ccc(Oc2ccccc2)cc1,2.5,-1.0,5.2,-8.2,-2.9,4.3,nt
CCN(CC)c1ccc(/C=C/c2cccc[n+]2C)c(OC)c1,nt,28.0*,nt,nt,nt,nt,29.5*
COCCNC(=O)c1ccc(N2CC3CC(C2)c2cccc(=O)n2C3)c(NC(=O)c2ccc(Br)o2)c1 (centres undefined),nt,4.3,nt,nt,nt,nt,nt
COc1ccc(C(=O)NCCNC(=O)c2cnccn2)cc1,nt,6.6,nt,nt,nt,nt,nt
Cc1nnn(-c2nonc2N)c1C(=O)N/N=C/c1cccc2ccccc12,-3.9,4.6,4.1,-3.6,2.3,2.8,nt
COc1ccc(Nc2ncnc3sccc23)cc1OC,nt,3.3,nt,nt,nt,nt,nt
O=C(OCn1ncc(Br)c(Br)c1=O)c1ccc(F)cc1,84.7*,36.1*,1.3,95.5*,5.9,92.8*,62.4*
COc1ccc(C(=O)N2CCN(c3ccc([N+](=O)[O-])c(NCCc4ccc(OC)c(OC)c4)c3)CC2)cc1,6.1,1.1,2.6,18.4,1.7,11.8,nt
COc1ccc(N(CC(=O)Nc2cc(Cl)ccc2C)S(=O)(=O)c2c(C)n[nH]c2C)cc1,nt,37.8*,nt,nt,nt,nt,12.2
C=C1C(=O)[C@@]23[C@H](O)C[C@@H]4C(C)(C)CC[C@H](O)[C@@]4(C)[C@@H]2CC[C@@H]1[C@H]3O,97.9*,65.2*,25.5*,83.8*,nt,91.9*,44.4*
CSc1nsc(N/N=C/c2ccccc2)c1C#N,0.2,34.1*,2.7,-42.8,1.6,4.7,33.4*
Cc1ccc(-c2cnc(C3CC3)o2)cc1S(=O)(=O)Nc1ccccc1,nt,37.8*,nt,nt,nt,nt,46.6*
CN(/N=C/c1ccc(N(C)C)cc1)C1=NS(=O)(=O)c2ccccc21,nt,37.9*,nt,nt,nt,nt,16.3
COc1ccc(-c2cnnc(N/N=C/c3ccc(O)cc3)n2)cc1,-1.5,7.8,2.7,-9.8,-3.0,-2.6,nt
O=C1CCC/C1=C/Nc1ccc(Cl)cc1,-0.9,-4.6,3.7,-11.7,0.5,-0.6,nt
CC(C)c1nnc(NC(=O)CCC(=O)NC2CCCCCC2)s1,nt,-0.3,nt,nt,nt,nt,nt
Cc1ccc(N(CC(=O)NCC2CCCO2)C(=O)CCC(=O)Nc2cc(C)on2)cc1 (centres undefined),nt,0.6,nt,nt,nt,nt,nt
O=C(NCCN1CCOCC1)c1cc(Cl)ccc1Cl,nt,1.5,nt,nt,nt,nt,nt
O=C(N/N=C/c1cc(Br)cc(Br)c1O)c1ccncc1,4.1,24.0*,1.9,25.9,-1.3,-5.1,13.9
SMILES,Ba/F3 V617F tox,IEC-6 cytotox,MT stabilizer,APP transl inh,b-catenin transl,BaF3 tox,IEC-6 cytotox cf
COCCN(Cc1cccs1)S(=O)(=O)c1ccc(-c2ccc(=O)[nH]n2)s1,nt,-0.5,nt,nt,nt,nt,nt
Cc1ccc(Nc2nc(N)nc(CCl)n2)c(C)c1,98.7*,100.2*,nt,nt,-2.5,30.2*,5.4
CCC(=O)N1CCN(c2ccc(NC(=O)c3ccc([N+](=O)[O-])o3)cc2Cl)CC1,87.8*,67.3*,41.5,92.5*,4.4,60.0*,63.3*
Cc1[nH]n2c(=O)cc(C(C)(C)C)nc2c1-c1ccccc1,8.8,33.5*,3.7,13.5,0.6,13.4,35.3*
N#C/C(=C\c1ccccn1)c1ccccn1,nt,28.2*,nt,nt,nt,nt,17.4
COc1ccc(S(=O)(=O)Nc2cc(Cl)ccc2OC)cc1,81.3*,68.5*,23.7*,86.9*,45.1,71.9*,52.6*
O=C(CSc1ncnc2nc[nH]c12)c1ccc(Cl)cc1,nt,41.1*,nt,nt,nt,nt,23.3*
COc1cc(C(=O)Nc2ccccn2)cc(OC)c1OC,-1.4,-0.7,2.9,-7.5,0.4,2.9,nt
COc1cccc2c1O/C(=N\O)C(C(=O)Nc1ccc(C)cc1)C2 (centres undefined),nt,51.7*,nt,nt,nt,nt,32.9*
CCn1ncc(Cl)c1C(=O)Nc1ccc2c(c1)CCC2,nt,13.9,nt,nt,nt,nt,nt
O=C(CSc1nc(-c2ccco2)cc(C(F)(F)F)n1)Nc1cccnc1,6.2,29.1*,58.0*,-12.2,-2.6,2.9,13.1
N#Cc1nccnc1S(=O)(=O)c1cccs1,92.4*,40.0*,nt,nt,-1.9,34.8*,82.1*
COc1cc(-c2c(C#N)c(N)nc3c2CCCC3)ccc1O,5.3,-3.6,5.9,-0.1,-6.5,8.5,nt
COc1cc(-c2nnc3n2N=C(c2ccccc2)CS3)cc(OC)c1OC,73.8*,76.7*,45.9*,93.9*,92.9*,81.2*,67.3*
CCOC(=O)c1ccc(NC(=S)N2CCN(C(=O)C3CCCO3)CC2)cc1 (centres undefined),nt,28.6*,nt,nt,nt,nt,7.4
O=C1C(=O)N(C/C=C/c2ccccc2)c2ccccc21,nt,89.4*,nt,nt,nt,nt,65.4*
CCCCOc1ccccc1C(=O)NNC(=S)NC(=O)c1ccccc1[N+](=O)[O-],nt,25.1*,nt,nt,nt,nt,6.7
COc1ccc(CNC(=O)Cc2ccc(NC(=O)C3=C(C)OCCS3)cc2)cc1,nt,65.3*,nt,nt,nt,nt,43.0*
Cc1ccc2nc(N/C(=N/S(=O)(=O)c3ccc(F)cc3F)c3ccccc3)sc2c1,1.9,22.5*,3.4,-66.2,-0.5,6.6,6.2
C/C(=N/NC(=O)CNC(=O)c1ccccc1F)c1ccc2c(c1)CCCC2,3.5,3.5,8.4,-16.9,1.5,4.9,nt
COc1ccc(C2C(C(=O)Nc3cccc(OC)c3)c3ccccc3C(=O)N2C)cc1 (centres undefined),-1.5,-1.4,2.7,-37.5,-0.9,3.3,nt
Cc1cc(NC(=O)C2CCCCC2C(=O)O)ccc1NC(=O)c1ccccc1 (centres undefined),nt,4.1,nt,nt,nt,nt,nt
CCOc1ccc(S(=O)(=O)N2CCCC(C(=O)Nc3cc(C)cc(C)c3)C2)cc1 (centres undefined),nt,-7.7,nt,nt,nt,nt,nt
Cc1sc2nc3c4ccccc4c(NCc4ccco4)nn3c(=O)c2c1C,4.0,-7.4,3.8,-135.9,0.4,4.0,nt
O=C(O)c1cccc(-n2cnnn2)c1,-0.5,-0.4,3.1,-7.6,-4.7,0.6,nt
CCCC(=O)NC(c1ccccc1)c1ccc2cccnc2c1O (centres undefined),nt,42.4*,nt,nt,nt,nt,66.0*
COc1ccc([N+](=O)[O-])cc1NC1CCN(C(=O)c2cccs2)CC1,nt,1.3,nt,nt,nt,nt,nt

# Assay outcomes (PubChem BioAssay)
